According to ChEMBL document CHEMBL4229549, “Discovery and structural characterization of peficitinib (ASP015K) as a novel and potent JAK inhibitor” (Bioorg Med Chem, 2018):
pIC50: −log10 of the molar value.

Tests used:
[1] = Intrinsic clearance in rat liver microsomes; assay type: ADME, microsome; conditions: read-out: CLH
Outline: (§1)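 Compound at 0.2 or 1.0 µM incubated with male SD rat liver microsomes (0.2 mg protein/mL) plus 1 mM NADPH and 0.1 mM EDTA in 100 mM phosphate buffer at 37°C. Percentage remaining was measured by LC/MS/MS. Run in duplicate.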

[2] = Inhibition of JAK1/JAK3 in rat splenocytes assessed as reduction in IL-2-induced T cell proliferation; assay type: cell-based
Outline: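 Male Lewis rat splenocytes, 1.5×10^6 cells/mL in RPMI1640 with 10% FBS and 50 µM 2-mercaptoethanol, primed with concanavalin A 24 h at 37°C to induce IL-2 receptor. Then incubated with IL-2 plus compound at designated concentrations for 3 days. Proliferation read by alamarBlue after 6 h (ex 545/em 590 nm). Duplicate or triplicate wells, IC50 by linear or Sigmoid-Emax regression.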

[3] = biological target: T1, Tyrosine-protein kinase JAK3 (Homo sapiens, UniProt P52333); assay: Inhibition of recombinant human N-terminal His-tagged JAK3 catalytic domain (795 to 1124 residues) expressed in baculovirus expression system using Biotin-Lyn-Substrate2 after 1 hr by ELISA
T1 sequence (P52333 whole entry): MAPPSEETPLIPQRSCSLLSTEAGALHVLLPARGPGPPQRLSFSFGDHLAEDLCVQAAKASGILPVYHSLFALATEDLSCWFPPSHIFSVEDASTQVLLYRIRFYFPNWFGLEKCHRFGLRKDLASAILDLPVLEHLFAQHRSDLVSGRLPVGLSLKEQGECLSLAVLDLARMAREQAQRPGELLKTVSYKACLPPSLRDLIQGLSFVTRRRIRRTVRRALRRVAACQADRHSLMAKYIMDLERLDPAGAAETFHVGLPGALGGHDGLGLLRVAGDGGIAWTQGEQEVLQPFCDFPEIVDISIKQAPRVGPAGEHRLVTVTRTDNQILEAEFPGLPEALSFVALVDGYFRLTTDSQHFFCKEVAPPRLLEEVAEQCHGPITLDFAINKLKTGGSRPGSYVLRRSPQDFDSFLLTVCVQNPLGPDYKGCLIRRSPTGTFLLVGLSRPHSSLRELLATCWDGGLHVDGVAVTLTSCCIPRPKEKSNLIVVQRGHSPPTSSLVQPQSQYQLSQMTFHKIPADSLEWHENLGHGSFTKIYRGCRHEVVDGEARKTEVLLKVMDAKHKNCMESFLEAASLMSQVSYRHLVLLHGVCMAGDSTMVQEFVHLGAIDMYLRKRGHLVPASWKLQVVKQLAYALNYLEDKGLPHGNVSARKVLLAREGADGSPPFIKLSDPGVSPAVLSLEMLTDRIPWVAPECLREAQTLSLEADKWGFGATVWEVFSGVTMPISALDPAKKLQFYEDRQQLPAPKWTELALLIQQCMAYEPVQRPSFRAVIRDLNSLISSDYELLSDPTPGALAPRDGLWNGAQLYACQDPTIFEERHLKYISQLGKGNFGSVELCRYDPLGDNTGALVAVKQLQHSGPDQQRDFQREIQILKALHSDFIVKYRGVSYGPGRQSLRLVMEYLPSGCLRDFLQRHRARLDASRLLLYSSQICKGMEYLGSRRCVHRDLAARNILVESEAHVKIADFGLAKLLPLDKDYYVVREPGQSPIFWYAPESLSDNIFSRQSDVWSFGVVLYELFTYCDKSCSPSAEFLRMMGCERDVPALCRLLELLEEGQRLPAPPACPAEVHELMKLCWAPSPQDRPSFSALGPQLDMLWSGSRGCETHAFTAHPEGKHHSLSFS
Outline: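 Human JAK3 kinase domain with 250 nM biotinylated Lyn substrate peptide and 8 µM ATP (final). Reaction started with enzyme, run 1 h at room temperature on streptavidin plate. Phosphorylation read by anti-phosphotyrosine HRP ELISA. Run in duplicate.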

[4] = biological target: Tyrosine-protein kinase JAK1 (Homo sapiens, UniProt P23458); assay: Inhibition of recombinant human N-terminal GST-tagged JAK1 catalytic domain (850 to 1154 residues) expressed in baculovirus expression system using Biotin-Lyn-Substrate2 after 1 hr by ELISA
[5] = biological target: Tyrosine-protein kinase JAK2 (Homo sapiens, UniProt O60674); assay: Inhibition of recombinant human N-terminal His-tagged JAK2 catalytic domain (826 to 1132 residues) expressed in baculovirus expression system using Biotin-Lyn-Substrate2 after 1 hr by ELISA
[6] = Intrinsic clearance in Sprague-Dawley rat liver microsomes at 0.2 uM in presence of NADPH by LC-MS/MS analysis; assay type: ADME, microsome; conditions: read-out: CLH; outline: as §1
[7] = Inhibition of JAK1/JAK3 in Lewis rat splenocytes assessed as reduction in IL-2-induced T cell proliferation after 3 days by alamar blue assay; assay type: cell-based; conditions: 72 h
[8] = Cmax in Sprague-Dawley rat at 1 mg/kg, po administered as single dose by LC-MS/MS analysis; assay type: ADME, organism-based; design: dose 1 mg/kg, route oral; conditions: in vivo
Outline: (§2)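 Male SD rats (Crl:CD(SD), 7 weeks old), food deprived before dosing; single oral dose of 1 mg/kg in 0.5 w/v% methylcellulose. Blood was sampled at multiple time points up to 24 h. Unchanged compound in plasma was measured by LC/MS/MS. Parameters were calculated from mean plasma concentrations (n=3) at each time point.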

[9] = Tmax in Sprague-Dawley rat at 1 mg/kg, po administered as single dose by LC-MS/MS analysis; assay type: ADME, organism-based; conditions: in vivo; outline: as §2
[10] = AUC (0 to infinity) in Sprague-Dawley rat at 1 mg/kg, po administered as single dose by LC-MS/MS analysis; assay type: ADME, organism-based; design: dose 1 mg/kg, route oral, time infinity; conditions: in vivo; outline: as §2
[11] = AUC (0 to infinity) in Sprague-Dawley rat at 1 mg/kg, iv administered as single dose by LC-MS/MS analysis; assay type: ADME, organism-based; design: dose 1 mg/kg, time infinity, route intravenous; conditions: in vivo
Outline: as §2, with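 “intravenous” for “oral”, “10 v/v% propylene glycol.” for “0.5 w/v% methylcellulose.”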

[12] = Half life in Sprague-Dawley rat at 1 mg/kg, po administered as single dose by LC-MS/MS analysis; assay type: ADME, organism-based; conditions: in vivo; outline: as §2
[13] = Half life in Sprague-Dawley rat at 1 mg/kg, iv administered as single dose by LC-MS/MS analysis; assay type: ADME, organism-based; conditions: in vivo
Outline: as §2, with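 “intravenous” for “oral”, “10 v/v% propylene glycol.” for “0.5 w/v% methylcellulose.”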

[14] = Total clearance in Sprague-Dawley rat at 1 mg/kg, iv administered as single dose by LC-MS/MS analysis; assay type: ADME, organism-based; conditions: in vivo
Outline: as §2, with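 “intravenous” for “oral”, “10 v/v% propylene glycol.” for “0.5 w/v% methylcellulose.”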

[15] = Volume of distribution at steady state in Sprague-Dawley rat at 1 mg/kg, iv administered as single dose by LC-MS/MS analysis; assay type: ADME, organism-based; conditions: in vivo, read-out: Vdss
Outline: as §2, with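 “intravenous” for “oral”, “10 v/v% propylene glycol.” for “0.5 w/v% methylcellulose.”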

[16] = Oral bioavailability in Sprague-Dawley rat at 1 mg/kg administered as single dose by LC-MS/MS analysis; assay type: ADME, organism-based; conditions: in vivo
Outline: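 Fasted male SD rats, 7 weeks old, given 1 mg/kg as a single dose, orally in 0.5 w/v% methylcellulose and intravenously in 10 v/v% propylene glycol. Plasma was sampled up to 24 h and unchanged compound measured by LC/MS/MS. Bioavailability was derived from mean concentrations (n=3 per time point).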

Sequence of Tyrosine-protein kinase JAK1 (P23458 whole entry, the tested form may be a part): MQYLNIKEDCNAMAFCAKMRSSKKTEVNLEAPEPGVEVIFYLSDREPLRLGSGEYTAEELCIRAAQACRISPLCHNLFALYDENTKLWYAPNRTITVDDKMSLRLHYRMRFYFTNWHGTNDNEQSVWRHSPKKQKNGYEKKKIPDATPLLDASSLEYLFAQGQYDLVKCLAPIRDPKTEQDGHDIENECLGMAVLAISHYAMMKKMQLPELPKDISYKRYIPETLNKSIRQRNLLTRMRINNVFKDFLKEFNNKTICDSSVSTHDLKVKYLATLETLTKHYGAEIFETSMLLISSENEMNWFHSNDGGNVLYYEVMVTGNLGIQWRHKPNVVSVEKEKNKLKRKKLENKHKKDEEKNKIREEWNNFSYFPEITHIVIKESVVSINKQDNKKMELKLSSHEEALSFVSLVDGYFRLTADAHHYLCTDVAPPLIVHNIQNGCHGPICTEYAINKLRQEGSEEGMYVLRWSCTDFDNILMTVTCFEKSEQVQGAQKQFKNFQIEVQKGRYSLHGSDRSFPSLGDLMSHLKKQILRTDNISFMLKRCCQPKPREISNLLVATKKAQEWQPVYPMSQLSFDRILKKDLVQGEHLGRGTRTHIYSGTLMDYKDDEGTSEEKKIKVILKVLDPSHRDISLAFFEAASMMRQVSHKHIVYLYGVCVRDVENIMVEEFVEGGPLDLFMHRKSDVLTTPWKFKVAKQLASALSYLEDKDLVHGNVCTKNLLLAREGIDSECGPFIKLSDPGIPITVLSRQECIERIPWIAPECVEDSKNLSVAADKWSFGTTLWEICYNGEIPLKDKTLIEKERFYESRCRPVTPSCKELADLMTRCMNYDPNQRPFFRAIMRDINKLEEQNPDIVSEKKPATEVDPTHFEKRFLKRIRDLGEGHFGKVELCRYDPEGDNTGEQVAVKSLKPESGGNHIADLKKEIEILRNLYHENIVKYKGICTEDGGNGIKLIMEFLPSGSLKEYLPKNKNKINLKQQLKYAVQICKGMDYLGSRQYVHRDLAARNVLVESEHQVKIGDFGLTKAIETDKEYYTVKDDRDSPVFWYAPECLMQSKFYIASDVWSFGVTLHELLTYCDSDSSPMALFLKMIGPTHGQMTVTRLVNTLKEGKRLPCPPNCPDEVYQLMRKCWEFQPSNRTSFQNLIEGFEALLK
Sequence of Tyrosine-protein kinase JAK2 (O60674 whole entry, the tested form may be a part): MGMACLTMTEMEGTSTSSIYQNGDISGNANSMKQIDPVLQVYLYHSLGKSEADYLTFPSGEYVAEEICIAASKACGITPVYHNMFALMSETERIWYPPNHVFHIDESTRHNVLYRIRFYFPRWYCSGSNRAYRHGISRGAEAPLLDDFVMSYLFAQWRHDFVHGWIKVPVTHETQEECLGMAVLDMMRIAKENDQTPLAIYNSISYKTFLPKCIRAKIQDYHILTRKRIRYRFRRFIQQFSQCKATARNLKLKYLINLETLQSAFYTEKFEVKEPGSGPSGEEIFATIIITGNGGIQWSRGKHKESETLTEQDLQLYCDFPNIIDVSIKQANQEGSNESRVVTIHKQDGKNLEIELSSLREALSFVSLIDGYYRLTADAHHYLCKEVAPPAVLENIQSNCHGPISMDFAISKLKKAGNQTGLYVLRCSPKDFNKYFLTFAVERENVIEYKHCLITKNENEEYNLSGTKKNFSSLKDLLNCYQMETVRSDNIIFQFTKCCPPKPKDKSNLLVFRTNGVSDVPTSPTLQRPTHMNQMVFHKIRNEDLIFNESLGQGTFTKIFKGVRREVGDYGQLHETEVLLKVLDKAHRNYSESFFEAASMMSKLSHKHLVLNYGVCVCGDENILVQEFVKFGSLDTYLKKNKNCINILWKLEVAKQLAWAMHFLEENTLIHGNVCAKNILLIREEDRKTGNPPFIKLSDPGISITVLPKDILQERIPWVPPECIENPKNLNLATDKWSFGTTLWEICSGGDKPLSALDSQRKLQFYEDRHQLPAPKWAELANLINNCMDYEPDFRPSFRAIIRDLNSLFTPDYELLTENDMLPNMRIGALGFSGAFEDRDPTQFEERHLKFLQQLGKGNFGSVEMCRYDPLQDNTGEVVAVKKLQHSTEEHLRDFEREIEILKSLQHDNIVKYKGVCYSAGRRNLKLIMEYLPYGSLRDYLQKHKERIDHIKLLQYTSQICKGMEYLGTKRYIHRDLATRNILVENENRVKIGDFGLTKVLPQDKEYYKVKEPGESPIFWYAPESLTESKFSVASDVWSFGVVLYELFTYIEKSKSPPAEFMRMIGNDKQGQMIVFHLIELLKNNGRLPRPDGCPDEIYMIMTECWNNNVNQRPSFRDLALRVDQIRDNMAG

SMILES | pIC50 [3] | pIC50 [4] | pIC50 [5] | CLint scaled at 0.2 µM [6] [mL/min/kg] | further results
C[C@@H]1CCCC[C@@H]1Nc1c(C(N)=O)cnc2[nH]ccc12 | – | – | – | – | CLint scaled [1]: > 1000 mL/min/kg; pIC50 [2]: 7.07
NC(=O)c1cnc2[nH]ccc2c1NC12CC3CC(CC(C3)C1)C2 | 8.00 | 6.96 | 6.92 | – | –
Br.NC(=O)c1cnc2[nH]ccc2c1NC1C2CC3CC1CC(O)(C3)C2 (configuration not stated) | – | – | – | 124 | pIC50 [7]: 8.00; Cmax [8]: 126 ng/mL; Tmax [9]: 0.25 h; AUC(0-inf) [10]: 264 ng·h/mL; AUC(0-inf) [11]: 575 ng·h/mL; half-life [12]: 2.12 h; half-life [13]: 4.72 h; clearance [14]: 29 mL/min/kg; Vd [15]: 1.83 L/kg; bioavailability [16]: 45.9%
COC12CC3CC(C1)C(Nc1c(C(N)=O)cnc4[nH]ccc14)C(C3)C2 (configuration not stated) | 9.20 | 8.11 | 8.30 | > 1000 | –
NC(=O)c1cnc2[nH]ccc2c1NC1C2CC3CC1CC(F)(C3)C2 (configuration not stated) | 8.68 | 7.72 | 7.96 | > 1000 | –
NC(=O)c1cnc2[nH]ccc2c1NC1C2CC3CC(C2)CC1C3 (configuration not stated) | 8.68 | 7.92 | 7.96 | > 1000 | –
NC(=O)c1cnc2[nH]ccc2c1N[C@@H]1C[C@H]2CC[C@@H]1C2 (racemic) | 8.49 | 7.62 | 7.82 | 859 | –
